Data set [1] in a line: folding enthalpy; higher = less favourable; fluorescence melt of hairpins on a sequencing array, two-state fit. The conditions noted are these: sodium 0.088 M. The method, boiled down: (§1)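 Hairpins were imaged by Cy3 fluorescence on a sequenced MiSeq flow cell with annealed Cy3 and quencher oligos, in 50 mM Na-HEPES pH 8.0, 25 mM NaCl, in 2.5 °C steps up to 60 °C. Bootstrapped two-state fits of normalised signals gave melting temperature and folding enthalpy. Four replicates were combined by inverse variance, and fitted temperatures were raised by 9.35 °C to match UV melts.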

Data set [2] is described as follows: melting temperature; fluorescence melt of hairpins on a sequencing array, two-state fit, raised by 9.35 °C to match UV melts. Particulars: sodium 0.088 M. The method, boiled down:
as §1

We go through 73 sequences from the array DNA melting data of Ke et al. (doi:10.1101/2024.01.08.574731).

With GTGTTCGAAAGAACTCAC ((((((....)))..))), in data set [1], the folding enthalpy is -13.7 kcal/mol. Moreover, the Tm in data set [2] is 38.1 °C.
For GTGTTCGGAAACGAATGC (..((((....))))..), the folding enthalpy in data set [1] was -24.9 kcal/mol. Moreover, the Tm in data set [2] was 42.1 °C.
On to GTGTTCGGAAACGGACAC ((((.((....)).)))), for which the folding enthalpy in data set [1] was -44.6 kcal/mol. Further, the Tm in data set [2] was 55 °C.
For GTGTTGAAAAACAC (((((....))))) the same measures were -26.3 kcal/mol and 49.9 °C.
For the sequence GTGTTGCCGAAAGGCCAC (((..(((....)))))), the folding enthalpy in data set [1] was -10.3 kcal/mol. Besides, in data set [2], the Tm was determined as 57.8 °C.
For GTGTTGCGAAAGCATCAC (((.(((....))).))) the same measures were -30.7 kcal/mol and 54 °C.
Take GTGTTGGCGAAAGCCCAC (((..(((....)))))): in data set [1], the folding enthalpy is -15.6 kcal/mol. Further, in data set [2], the Tm was 47 °C.
Take GTGTTGGGAAACCAACAC (((((((....))))))): in data set [1], the folding enthalpy was -43.1 kcal/mol. In data set [2], the Tm came out at 63.5 °C.
As to GTGTTGGGAAACTAACAC (((((.(....).))))), in data set [1], the folding enthalpy was -36.4 kcal/mol. For the same sequence, the Tm in data set [2] amounted to 46.7 °C.
On to GTGTTTCGAAAGAATCAC (((.(((....))).))), for which the folding enthalpy in data set [1] was -39.3 kcal/mol. The Tm in data set [2] is 45 °C.
Consider GTGTTTGGAAACAAATGC (..((((....))))..), for which, in data set [1], the folding enthalpy was -21.7 kcal/mol. For the same sequence, in data set [2], the Tm was found to be 34.8 °C.
With GTGTTTGGAAACAGACAC ((((.((....)).)))), the folding enthalpy in data set [1] is -36 kcal/mol. Moreover, the Tm in data set [2] was determined as 44.1 °C.
For GTTAAACCGAAAGGTAAC (((..(((....)))))), the folding enthalpy in data set [1] is -15.2 kcal/mol. For the same sequence, the Tm in data set [2] worked out at 29.9 °C.
Consider GTTAAAGAAATTTAAC ((((((....)))))), for which the folding enthalpy in data set [1] is -14.3 kcal/mol. The Tm in data set [2] was determined as 29.6 °C.
GTTAAAGGAAACTTTGAC ((.((((....)))).)): the folding enthalpy in data set [1] was -16.7 kcal/mol. The Tm in data set [2] is 33.2 °C.
On to GTTAACACGAAAGTGAAC (((..(((....)))))), for which, in data set [1], the folding enthalpy was -9.64 kcal/mol. Moreover, the Tm in data set [2] is 25.3 °C.
As for GTTAACCGAAAGGTCAAC (((.(((....))).))), the folding enthalpy in data set [1] is -20.5 kcal/mol. Also, in data set [2], the Tm worked out at 37.7 °C.
For GTTAACGAAAGTTAAAAC ((((((....)))..))) the same measures were -9.6 kcal/mol and 30.2 °C.
Regarding GTTAACGGAAACGTTAGC (.(((((....))))).), in data set [1], the folding enthalpy was -21.3 kcal/mol. Moreover, the Tm in data set [2] worked out at 42.9 °C.
GTTAAGCGAAAGCTAAC (((.(((....)))))): the folding enthalpy in data set [1] is -18.5 kcal/mol. Moreover, the Tm in data set [2] came to 44.4 °C.
GTTAAGCGAAAGCTCAAC (((.(((....))).))): the folding enthalpy in data set [1] was -16.7 kcal/mol. Further, in data set [2], the Tm is 37.6 °C.
Turning to GTTAAGGGAAACCTTAGC (.(((((....))))).), the folding enthalpy in data set [1] is -23.4 kcal/mol. The Tm in data set [2] worked out at 34.8 °C.
In the case of GTTAATCGAAAGATAAC (((.(((....)))))), in data set [1], the folding enthalpy is -16.8 kcal/mol. Moreover, the Tm in data set [2] was determined as 30.1 °C.
Regarding GTTAATCGAAAGATCAAC (((.(((....))).))), the folding enthalpy in data set [1] was -14.7 kcal/mol. Also, the Tm in data set [2] was 30.2 °C.
GTTAATCGAAAGATGAAC (((.(((....))).))): the folding enthalpy in data set [1] was -25.1 kcal/mol. In addition, the Tm in data set [2] was determined as 38.3 °C.
For GTTACACGAAAGTGAAAC (((.(((....))).))) the same measures were -23.6 kcal/mol and 45.3 °C.
Consider GTTACAGCGAAAGCTAAC (((..(((....)))))), for which the folding enthalpy in data set [1] is -11.1 kcal/mol. Further, in data set [2], the Tm is 28.2 °C.
Take GTTACCCGAAAGGGAAAC (((.(((....))).))): the folding enthalpy in data set [1] is -21.6 kcal/mol. Moreover, the Tm in data set [2] came out at 48.6 °C.
In the case of GTTACCGAAAGGTAAAC ((((((....))).))), in data set [1], the folding enthalpy was -15.7 kcal/mol. Further, in data set [2], the Tm was determined as 48 °C.
For GTTACCGAAAGGTACAAC ((((((....)))..))) the same measures were -10.9 kcal/mol and 31.2 °C.
With GTTACCGAAAGGTGGAAC ((((((....)))..))), the folding enthalpy in data set [1] is -10.2 kcal/mol. Besides, the Tm in data set [2] worked out at 28.1 °C.
Taken in the same sequence, the figures for GTTACCGAAAGGTTCAAC ((((((....)))..))) were -8.36 kcal/mol and 25 °C.
For GTTACCGGAAACAGTAAC (((((.(....).))))) the same measures were -17.2 kcal/mol and 32.8 °C.
As to GTTACGAAAGTAAC (((((....))))), the folding enthalpy in data set [1] is -30 kcal/mol. Also, the Tm in data set [2] was 54.7 °C.
In the case of GTTACGGGAAACCGTGAC ((.((((....)))).)), the folding enthalpy in data set [1] is -29.8 kcal/mol. The Tm in data set [2] was 49.8 °C.
As for GTTACTCGAAAGAGAAC (((.(((....)))))), in data set [1], the folding enthalpy is -13.7 kcal/mol. Besides, the Tm in data set [2] turned out to be 31.5 °C.
For GTTACTGGAAACAGTAGC (.(((((....))))).) the same measures were -24.2 kcal/mol and 40.3 °C.
Taken in the same sequence, the figures for GTTAGCCGAAAGGCAAC (((.(((....)))))) were -13.5 kcal/mol and 49.3 °C.
For GTTAGCCGAAAGGCCAAC (((.(((....))).))) the same measures were -16 kcal/mol and 40.3 °C.
Take GTTAGCGAAAGCTACAAC ((((((....)))..))): the folding enthalpy in data set [1] is -8.63 kcal/mol. Moreover, in data set [2], the Tm turned out to be 30.4 °C.
Regarding GTTAGCGAAAGCTAGAAC ((((((....)))..))), the folding enthalpy in data set [1] is -10 kcal/mol. Also, in data set [2], the Tm is 31.5 °C.
Taken in the same sequence, the figures for GTTAGGCGAAAGCCAAC (((.(((....)))))) were -12.7 kcal/mol and 50.7 °C.
Taken in the same sequence, the figures for GTTAGGCGAAAGCCCAAC (((.(((....))).))) were -13.8 kcal/mol and 37.2 °C.
For GTTAGGGCGAAAGCCAAC (((..(((....)))))), in data set [1], the folding enthalpy was -8.42 kcal/mol. Moreover, the Tm in data set [2] came to 29.3 °C.
GTTAGTGCGAAAGCAAAC (((..(((....)))))): in data set [1], the folding enthalpy is -10.6 kcal/mol. For the same sequence, in data set [2], the Tm was found to be 28.3 °C.
Taken in the same sequence, the figures for GTTATACGAAAGTAAAAC (((.(((....))).))) were -20.2 kcal/mol and 32.2 °C.
Taken in the same sequence, the figures for GTTATAGGAAACTATAAC (((((((....))))))) were -35.5 kcal/mol and 45.4 °C.
For GTTATAGGAAACTGTAAC ((((.((....)).)))) the same measures were -27.2 kcal/mol and 34 °C.
GTTATATCGAAAGATAAC (((..(((....)))))): the folding enthalpy in data set [1] is -11.2 kcal/mol. Further, the Tm in data set [2] turned out to be 27.7 °C.
For GTTATCGAAAGATAAAAC ((((((....)))..))), the folding enthalpy in data set [1] was -9.3 kcal/mol. The Tm in data set [2] amounted to 26.5 °C.
Consider GTTATCGAAAGATTAAC ((((((....))).))), for which the folding enthalpy in data set [1] is -15.1 kcal/mol. Moreover, the Tm in data set [2] is 29.5 °C.
Take GTTATCGGAAACGACAAC (((.(((....))).))): in data set [1], the folding enthalpy was -19.8 kcal/mol. The Tm in data set [2] was 36.4 °C.
For the sequence GTTATCGGAAACGATAGC (.(((((....))))).), the folding enthalpy in data set [1] is -21.5 kcal/mol. Further, the Tm in data set [2] turned out to be 43.4 °C.
For the sequence GTTATGAAAATAAC (((((....))))), the folding enthalpy in data set [1] was -16.9 kcal/mol. The Tm in data set [2] stood at 38.6 °C.
On to GTTATGTCGAAAGACAAC (((..(((....)))))), for which, in data set [1], the folding enthalpy was -10.6 kcal/mol. Also, the Tm in data set [2] is 28.5 °C.
For GTTATTCGAAAGAACAAC (((.(((....))).))), in data set [1], the folding enthalpy is -20.6 kcal/mol. Also, the Tm in data set [2] was found to be 30.5 °C.
As for GTTCAACCGAAAGGTAAC (((..(((....)))))), the folding enthalpy in data set [1] was -11.7 kcal/mol. Besides, the Tm in data set [2] is 26.7 °C.
As for GTTCAAGGAAACTTAAAC (((.(((....))).))), the folding enthalpy in data set [1] was -10.5 kcal/mol. The Tm in data set [2] is 29 °C.
For the sequence GTTCACCGAAAGGTAAAC (((.(((....))).))), in data set [1], the folding enthalpy was -20.4 kcal/mol. In addition, the Tm in data set [2] is 40.5 °C.
As to GTTCACGAAAGTGAAAC ((((((....))).))), in data set [1], the folding enthalpy was -16.3 kcal/mol. Also, the Tm in data set [2] turned out to be 46.1 °C.
On to GTTCACGAAAGTGCGAAC ((((((....)))..))), for which the folding enthalpy in data set [1] was -10.7 kcal/mol. Further, the Tm in data set [2] is 31.6 °C.
On to GTTCACGAAAGTGGAAAC ((((((....)))..))), for which the folding enthalpy in data set [1] was -13.4 kcal/mol. Also, the Tm in data set [2] came out at 30.9 °C.
With GTTCACGAAAGTGGAAC ((((((....))).))), in data set [1], the folding enthalpy is -19.1 kcal/mol. The Tm in data set [2] was determined as 45.4 °C.
For the sequence GTTCACGAAAGTGGTAAC ((((((....)))..))), the folding enthalpy in data set [1] is -12.5 kcal/mol. In addition, the Tm in data set [2] came to 25.6 °C.
Take GTTCACGCGAAAGCGAAC (((..(((....)))))): the folding enthalpy in data set [1] was -10.2 kcal/mol. Further, the Tm in data set [2] was 32.7 °C.
Consider GTTCAGCGAAAGCTAAC (((.(((....)))))), for which the folding enthalpy in data set [1] was -13.8 kcal/mol. In addition, in data set [2], the Tm was 36.4 °C.
Taken in the same sequence, the figures for GTTCAGGGAAACCTGAGC (.(((((....))))).) were -22.5 kcal/mol and 46.6 °C.
For GTTCATCGAAAGATAAAC (((.(((....))).))) the same measures were -18.1 kcal/mol and 31.5 °C.
With GTTCATCGAAAGATTAAC (((.(((....))).))), in data set [1], the folding enthalpy is -34.2 kcal/mol. In addition, the Tm in data set [2] turned out to be 32.6 °C.
Taken in the same sequence, the figures for GTTCATGGAAACATGAAC (((((((....))))))) were -49.9 kcal/mol and 58.2 °C.
Regarding GTTCATGGAAACATGAGC (.(((((....))))).), in data set [1], the folding enthalpy is -23.4 kcal/mol. Further, the Tm in data set [2] came out at 43.9 °C.
In the case of GTTCCAGGAAACCGGAAC (((((.(....).))))), the folding enthalpy in data set [1] was -45.4 kcal/mol. Moreover, in data set [2], the Tm amounted to 45.6 °C.
GTTCCCGAAAGGGGAAAC ((((((....)))..))): the folding enthalpy in data set [1] is -11.8 kcal/mol. Besides, the Tm in data set [2] is 37.2 °C.
